Source: ChEMBL document CHEMBL5247578, “Effective synthesis of benzimidazoles-imidazo[1,2-a]pyrazine conjugates: A comparative study of mono-and bis-benzimidazoles for antitumor activity” (Eur J Med Chem, 2019)

What was measured:
[1] = system: MCF7; assay: Antiproliferative activity against human MCF7 cells assessed as cell growth at 0.00000001 M incubated for 48 hrs by SRB assay relative to control; assay type: functional; conditions: dose 10 nM, read-out: Activity
[2] = system: MOLT-4; assay: Antiproliferative activity against human MOLT-4 cells assessed as cell growth at 0.000001 M incubated for 48 hrs by SRB assay relative to control; assay type: functional; conditions: read-out: Activity
[3] = system: SF-295; assay: Antiproliferative activity against human SF-295 cells assessed as cell growth at 0.00001 M incubated for 48 hrs by SRB assay relative to control; assay type: functional; conditions: read-out: Activity
[4] = system: HCT-116; assay: Growth inhibition against human HCT-116 cells assessed as total growth inhibitory concentration incubated for 48 hrs by sulforhodamine B assay; assay type: functional
[5] = system: HCT-15; assay: Growth inhibition against human HCT-15 cells incubated for 48 hrs by sulforhodamine B assay; assay type: functional
[6] = system: U-251; assay: Growth inhibition against human U-251 cells incubated for 48 hrs by sulforhodamine B assay; assay type: functional
[7] = system: Calf thymus DNA; assay: Binding affinity to calf thymus DNA assessed as binding constant at temperature of 298 K by Stern-Volmer quenching plot based fluorescence spectroscopic method; assay type: nucleic-acid assay; conditions: Bos taurus
[8] = system: OVCAR-5; assay: Antiproliferative activity against human OVCAR-5 cells assessed as cell growth at 0.00000001 M incubated for 48 hrs by SRB assay relative to control; assay type: functional; conditions: dose 10 nM, read-out: Activity
[9] = system: MDA-MB-468; assay: Antiproliferative activity against human MDA-MB-468 cells assessed as cell growth at 0.00001 M incubated for 48 hrs by SRB assay relative to control; assay type: functional; conditions: read-out: Activity
[10] = system: TK-10; assay: Growth inhibition against human TK-10 cells incubated for 48 hrs by sulforhodamine B assay; assay type: functional
[11] = system: HCC 2998; assay: Growth inhibition against human HCC 2998 cells incubated for 48 hrs by sulforhodamine B assay; assay type: functional
[12] = system: SK-OV-3; assay: Antiproliferative activity against human SK-OV-3 cells assessed as cell growth at 0.00001 M incubated for 48 hrs by SRB assay relative to control; assay type: functional; conditions: read-out: Activity
[13] = system: SNB-19; assay: Antiproliferative activity against human SNB-19 cells assessed as cell growth at 0.0001 M incubated for 48 hrs by SRB assay relative to control; assay type: functional; conditions: read-out: Activity
[14] = system: SNB-19; assay: Antiproliferative activity against human SNB-19 cells assessed as cell growth at 0.00000001 M incubated for 48 hrs by SRB assay relative to control; assay type: functional; conditions: dose 10 nM, read-out: Activity
[15] = system: A498; assay: Growth inhibition against human A498 cells incubated for 48 hrs by sulforhodamine B assay; assay type: functional
[16] = system: DU-145; assay: Antiproliferative activity against human DU-145 cells assessed as cell growth at 0.00000001 M incubated for 48 hrs by SRB assay relative to control; assay type: functional; conditions: dose 10 nM, read-out: Activity
Outline: (§1)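 NCI-60 five-dose screen over 10^-4–10^-8 M (10-fold dilutions). Cells grown in RPMI 1640 with 5% FBS and 2 mM L-glutamine, seeded at 5,000–40,000 cells/well and preincubated 24 h. Drug from DMSO stock, 48 h at 37 °C, 5% CO2. Adherent cells TCA-fixed and stained with 0.4% SRB; A515 read. Percent growth = (Ti−Tz)/(C−Tz)×100, or (Ti−Tz)/Tz×100 when Ti<Tz.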

[17] = system: OVCAR-3; assay: Antiproliferative activity against human OVCAR-3 cells assessed as cell growth inhibition by measuring lethal concentration incubated for 48 hrs by sulforhodamine B assay; assay type: functional; conditions: read-out: LC50 (the source's name)
[18] = system: BT-549; assay: Growth inhibition against human BT-549 cells assessed as total growth inhibitory concentration incubated for 48 hrs by sulforhodamine B assay; assay type: functional
[19] = system: ACHN; assay: Antiproliferative activity against human ACHN cells assessed as cell growth at 0.00000001 M incubated for 48 hrs by SRB assay relative to control; assay type: functional; conditions: dose 10 nM, read-out: Activity; outline: as §1
[20] = system: EKVX; assay: Antiproliferative activity against human EKVX cells assessed as cell growth at 0.00000001 M incubated for 48 hrs by SRB assay relative to control; assay type: functional; conditions: dose 10 nM, read-out: Activity
Outline: (§2)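 NCI-60 five-dose screen (10^-4 to 10^-8 M). Cells grown in RPMI 1640 with 5% FBS and 2 mM L-glutamine, plated at 5,000-40,000 cells/well and preincubated 24 h. Drug given from DMSO stock, then 48 h at 37 °C, 5% CO2. For adherent lines, cells fixed with cold TCA, SRB-stained and read at 515 nm. Percent growth taken against time-zero and untreated control.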

[21] = system: NCI/ADR-RES; assay: Antiproliferative activity against human NCI/ADR-RES cells assessed as cell growth at 0.0000001 M incubated for 48 hrs by SRB assay relative to control; assay type: functional; conditions: dose 100 nM, read-out: Activity
[22] = system: U-251; assay: Antiproliferative activity against human U-251 cells assessed as cell growth at 0.00001 M incubated for 48 hrs by SRB assay relative to control; assay type: functional; conditions: read-out: Activity
[23] = system: UACC-257; assay: Antiproliferative activity against human UACC-257 cells assessed as cell growth at 0.0001 M incubated for 48 hrs by SRB assay relative to control; assay type: functional; conditions: read-out: Activity
[24] = system: TK-10; assay: Antiproliferative activity against human TK-10 cells assessed as cell growth at 0.0000001 M incubated for 48 hrs by SRB assay relative to control; assay type: functional; conditions: dose 100 nM, read-out: Activity
[25] = system: KM12; assay: Antiproliferative activity against human KM12 cells assessed as cell growth at 0.00000001 M incubated for 48 hrs by SRB assay relative to control; assay type: functional; conditions: dose 10 nM, read-out: Activity
[26] = system: OVCAR-4; assay: Antiproliferative activity against human OVCAR-4 cells assessed as cell growth at 0.0001 M incubated for 48 hrs by SRB assay relative to control; assay type: functional; conditions: read-out: Activity
[27] = system: HCT-15; assay: Antiproliferative activity against human HCT-15 cells assessed as cell growth at 0.000001 M incubated for 48 hrs by SRB assay relative to control; assay type: functional; conditions: read-out: Activity; outline: as §2
[28] = system: SK-MEL-28; assay: Antiproliferative activity against human SK-MEL-28 cells assessed as cell growth at 0.00001 M incubated for 48 hrs by SRB assay relative to control; assay type: functional; conditions: read-out: Activity
[29] = system: U-251; assay: Antiproliferative activity against human U-251 cells assessed as cell growth at 0.00000001 M incubated for 48 hrs by SRB assay relative to control; assay type: functional; conditions: dose 10 nM, read-out: Activity
[30] = system: SF-295; assay: Antiproliferative activity against human SF-295 cells assessed as cell growth at 0.00000001 M incubated for 48 hrs by SRB assay relative to control; assay type: functional; conditions: dose 10 nM, read-out: Activity
[31] = system: OVCAR-3; assay: Growth inhibition against human OVCAR-3 cells assessed as total growth inhibitory concentration incubated for 48 hrs by sulforhodamine B assay; assay type: functional
[32] = system: NCI-H322M; assay: Antiproliferative activity against human NCI-H322M cells assessed as cell growth at 0.0001 M incubated for 48 hrs by SRB assay relative to control; assay type: functional; conditions: read-out: Activity
[33] = system: Hs-578T; assay: Antiproliferative activity against human Hs-578T cells assessed as cell growth at 0.0000001 M incubated for 48 hrs by SRB assay relative to control; assay type: functional; conditions: dose 100 nM, read-out: Activity
Outline: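 NCI-60 five-dose mode, 10^-4 to 10^-8 M in 10-fold steps. RPMI 1640, 5% FBS, 2 mM L-glutamine; 24 h preincubation, then 48 h drug exposure at 37 °C. Stocks in DMSO at 400× the top concentration, diluted in medium with gentamicin. TCA fixation, SRB staining, absorbance at 515 nm. Percent growth from time-zero (Tz), control (C) and test (Ti) readings.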

| SMILES | growth at 0.01 µM [1] [%] | growth at 1 µM [2] [%] | growth at 10 µM [3] [%] | TGI [4] [nM] | GI50 [5] [nM] | GI50 [6] [nM] | Kb [7] | growth at 0.01 µM [8] [%] | growth at 10 µM [9] [%] | GI50 [10] [nM] | GI50 [11] [nM] | growth at 10 µM [12] [%] | growth at 100 µM [13] [%] | growth at 0.01 µM [14] [%] | GI50 [15] [nM] | growth at 0.01 µM [16] [%] | CC50 [17] [nM] | TGI [18] [nM] | growth at 0.01 µM [19] [%] | growth at 0.01 µM [20] [%] | further results |
| --- | --- | --- | --- | --- | --- | --- | --- | --- | --- | --- | --- | --- | --- | --- | --- | --- | --- | --- | --- | --- | --- |
| COc1ccc(-c2cn3ccnc3c(-c3ccc4ncn(C5CCCCC5)c4c3)n2)cc1 | 88 | 78 | -29 | 4060 | 722 | 2220 | 36.5 10^4/M | 86 | 21 | 2990 | 2920 | -5 | 15 | 107 | 742 | 103 | > 100000 | 3910 | 93 | 87 | growth at 0.1 µM [21]: 94%; growth at 10 µM [22]: 14%; growth at 100 µM [23]: 55%; growth at 0.1 µM [24]: 88%; growth at 0.01 µM [25]: 100%; growth at 100 µM [26]: 57%; growth at 1 µM [27]: 42%; growth at 10 µM [28]: 33%; growth at 0.01 µM [29]: 102%; growth at 0.01 µM [30]: 87%; TGI [31]: > 100000 nM; growth at 100 µM [32]: 67%; growth at 0.1 µM [33]: 102% |
| c1ccc(Cn2cnc3ccc(-c4nc(-c5ccc6c(c5)ncn6C5CCCCC5)cn5ccnc45)cc32)cc1 | 86 | 64 | -82 | 2630 | 1570 | 1990 | 9.58 10^4/M | 89 | -49 | 3520 | 1900 | -24 | 32 | 99 | 1860 | 99 | > 100000 | 2680 | 96 | 89 | growth at 0.1 µM [21]: 97%; growth at 10 µM [22]: -27%; growth at 100 µM [23]: -27%; growth at 0.1 µM [24]: 84%; growth at 0.01 µM [25]: 100%; growth at 100 µM [26]: 14%; growth at 1 µM [27]: 65%; growth at 10 µM [28]: -9%; growth at 0.01 µM [29]: 98%; growth at 0.01 µM [30]: 91%; TGI [31]: 5790 nM; growth at 100 µM [32]: 14%; growth at 0.1 µM [33]: 104% |
